Measurements pooled from the literature.
Lines come from different studies, so protocols differ.
Organism: Escherichia coli
Read-out: microbial growth

SMILES | technique | strain | time | setting | MIC
Brc1ccc2nc(SCc3ccccc3)c(CNCCC3CCN(C4CCCC4)CC3)cc2c1 | broth dilution | – | – | – | 32 µg/mL
Cc1ccc2[nH]nc(-c3nnc(Nc4ccc(F)cc4Cl)s3)c2c1 | – | ATCC25922 | – | – | 72.8 µg/mL
C[C@H]1COc2c(N3CCN(C)CC3)c(F)cc3c(=O)c(C(=O)O)cn1c23 | – | ATCC25922 | – | drug-resistant strain | ≤ 0.03 µg/mL
Cc1ccc2[nH]nc(-c3nnc(Nc4ccc(C)c(C)c4)s3)c2c1 | – | ATCC25922 | – | – | 124 µg/mL
CN1CCN(CCNCc2cc3ccccc3nc2SCc2ccccc2)CC1 | broth dilution | – | – | – | 64 µg/mL
C[C@H]1COc2c(N3CCN(C)CC3)c(F)cc3c(=O)c(C(=O)O)cn1c23 | – | – | – | – | ≤ 0.12 µg/mL
Cc1cc(Nc2nnc(-c3n[nH]c4ccc(C)cc34)s2)cc([N+](=O)[O-])c1 | – | ATCC25922 | – | – | 166 µg/mL
N[C@@H](Cc1c[nH]c2ccc(Cl)cc12)C(=O)O | – | MG1655 | 18 h | – | > 200 µM
Brc1ccc2nc(SCc3ccccc3)c(CNCc3ccc(CN4CCCC4)cc3)cc2c1 | broth dilution | – | – | – | > 128 µg/mL
CCN(CC)c1ccc(C=NC(=O)c2ccccc2)c(O)c1 | broth dilution | ATCC25922 | – | – | > 256 µg/mL
CCCCCCCCN=c1ccn(CCCCCCCCCCn2ccc(=NCCCCCCCC)cc2)cc1 | – | – | – | – | 0.5 µM
CC1(C)S[C@@H]2[C@H](NC(=O)[C@H](N)c3ccccc3)C(=O)N2[C@H]1C(=O)O | broth dilution | ATCC25922 | 12 h | – | 8 µg/mL
O=C(N[C@H](CO)[C@H](O)c1ccc([N+](=O)[O-])cc1)C(Cl)Cl | broth dilution | – | – | – | 16 µg/mL
COc1ccc2ccc(O)c(/C=N/[C@H]3CCCC[C@H]3/N=C/c3ccc(OCCN4CCCCC4)cc3O)c2c1 | broth dilution | – | – | – | > 40 µM
Cc1ccc2[nH]nc(-c3nnc(Nc4ccc(Cl)cc4)s3)c2c1 | – | ATCC25922 | – | – | 81.7 µg/mL
CO/N=C(\C(=O)N[C@@H]1C(=O)N2C(C(=O)[O-])=C(C[N+]3(C)CCCC3)CS[C@H]12)c1csc(N)n1 | – | – | – | – | ≤ 0.12 µg/mL
N=c1sc(C(=O)c2ccc(Nc3cnccn3)cc2)nn1-c1ccccc1 | broth dilution | ATCC10536 | – | – | 50 µg/mL
Cc1ccc2[nH]nc(-c3nnc(Nc4ccc(Cl)c(Cl)c4)s3)c2c1 | – | ATCC25922 | – | – | 140 µg/mL
CCN1CCN(c2cc3c(cc2F)c(=O)c(C(=O)O)cn3C2CC2)CC1 | broth dilution | ATCC25922 | – | – | 0.0625 µg/mL
[H]/N=C(/N)N[C@H]1[C@H](O)[C@@H](O)[C@H](O[C@@H]2O[C@@H](C)[C@](O)(C=O)[C@H]2O[C@@H]2O[C@@H](CO)[C@H](O)[C@@H](O)[C@@H]2NC)[C@@H](N/C(N)=N\[H])[C@@H]1O | broth dilution | ATCC25922 | – | – | 2 µg/mL
NC[C@H]1O[C@H](O[C@H]2[C@H](O)[C@@H](O[C@H]3O[C@H](CO)[C@@H](O)[C@H](N)[C@H]3O)[C@H](N)C[C@@H]2N)[C@H](N)C[C@@H]1O | – | – | – | – | ≤ 1 µg/mL
CC1(C)S[C@@H]2[C@H](NC(=O)[C@H](N)c3ccccc3)C(=O)N2[C@H]1C(=O)O | broth dilution | ATCC25922 | – | – | 4 µg/mL

SMILES | technique | strain | time | setting | MIC
C[C@@H](O)[C@H]1C(=O)N2C(C(=O)O)=C(S[C@@H]3CN[C@H](C(=O)N(C)C)C3)[C@H](C)[C@H]12 | – | – | – | – | ≤ 0.25 µg/mL
c1ccc(CSc2nc3ccccc3cc2CNCc2ccc(N3CCCCC3)cc2)cc1 | broth dilution | – | – | – | > 128 µg/mL
O=C(O)c1cn(C2CC2)c2cc(N3CCNCC3)c(F)cc2c1=O | broth dilution | ATCC25922 | – | – | 4 µg/mL
CN1CCN(CCNCc2cc3cc(Br)ccc3nc2SCc2ccccc2)CC1 | broth dilution | – | – | – | 16 µg/mL
CC(=O)C1=NN(c2ccc([N+](=O)[O-])cc2)C(=C(C#N)C(=O)c2ccc(Nc3cnccn3)cc2)S1 | broth dilution | ATCC10536 | – | – | 6.25 µg/mL
CN(C)[C@@H]1C(O)=C(C(N)=O)C(=O)[C@@]2(O)C(O)=C3C(=O)c4c(O)cccc4[C@@](C)(O)[C@H]3C[C@@H]12 | broth dilution | ATCC25922 | 16 h | – | 3.1 µM
[H]/N=C(/N)N[C@H]1[C@H](O)[C@@H](O)[C@H](O[C@@H]2O[C@@H](C)[C@](O)(C=O)[C@H]2O[C@@H]2O[C@@H](CO)[C@H](O)[C@@H](O)[C@@H]2NC)[C@@H](N/C(N)=N\[H])[C@@H]1O | broth dilution | ATCC25 ATCC25922 | – | – | 20 µg/mL
Cc1ccc2[nH]nc(-c3nnc(Nc4cc(Cl)cc(Br)c4)s3)c2c1 | – | ATCC25922 | – | – | 228 µg/mL
CN(Cc1cnc2nc(N)nc(N)c2n1)c1ccc(C(=O)N[C@@H](CCC(=O)O)C(=O)O)cc1 | broth dilution | BW25113 | 18 h | – | > 250 µg/mL
[H]/N=C(\N/C(=N/[H])NCCCCCCNC(=N)NC(=N)Nc1ccc(Cl)cc1)Nc1ccc(Cl)cc1 | – | – | – | – | 0.5 µM
CC[C@H]1OC(=O)[C@H](C)[C@@H](O[C@H]2C[C@@](C)(OC)[C@@H](O)[C@H](C)O2)[C@H](C)[C@@H](O[C@@H]2O[C@H](C)C[C@H](N(C)C)[C@H]2O)[C@](C)(O)C[C@@H](C)CN(C)[C@H](C)[C@@H](O)[C@]1(C)O | broth dilution | – | – | – | 4 µM
CCN(CC)c1ccc(C=NC(=S)c2ccccc2)c(O)c1 | broth dilution | ATCC25922 | – | – | > 256 µg/mL
CCN1CCC(CCNCc2cc3cc(Br)ccc3nc2SCc2ccccc2)CC1 | broth dilution | – | – | – | 32 µg/mL
COc1ccc2ccc(O)c(/C=N/[C@H]3CCCC[C@H]3/N=C/c3c(O)cccc3F)c2c1 | broth dilution | – | – | – | > 40 µM
N=c1sc(C(=O)c2ccc(Nc3cnccn3)cc2)nn1-c1ccc([N+](=O)[O-])cc1 | broth dilution | ATCC10536 | – | – | 6.25 µg/mL
COc1ccc2ccc(O)c(/C=N/[C@H]3CCCC[C@H]3/N=C/c3ccc(-c4ccccc4)cc3O)c2c1 | broth dilution | – | – | – | > 40 µM
N#CC(C#N)=C1SC(C(=O)c2ccc(Nc3cnccn3)cc2)=NN1c1ccc([N+](=O)[O-])cc1 | broth dilution | ATCC10536 | – | – | 12.5 µg/mL
Cc1ccc2[nH]nc(-c3nnc(Nc4ccc([N+](=O)[O-])cc4)s3)c2c1 | – | ATCC25922 | – | – | 92.8 µg/mL
CC(=O)C1=NN(c2ccccc2)C(=C(C#N)C(=O)c2ccc(Nc3cnccn3)cc2)S1 | broth dilution | ATCC10536 | – | – | 100 µg/mL
CCN1CCC(CCNCc2cc3cc(-c4ccccc4)ccc3nc2SCc2ccccc2)CC1 | broth dilution | – | – | – | 8 µg/mL
COc1cc(Cc2cnc(N)nc2N)cc(OC)c1OC | broth dilution | BW25113 | 18 h | – | 0.25 µg/mL
